Columns and labels:
[1] = target: T1, Sodium-dependent serotonin transporter (Rattus norvegicus, UniProt P31652); assay: Binding affinity against Serotonin transporter in male Sprague-Dawley rats using [3H]paroxetine ligand; IA = inactive
In short: (§1)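 Frozen rat midbrain membranes in 50 mM Tris, 120 mM NaCl, 5 mM KCl pH 7.4; 1.5 mg wet tissue per tube with 0.2 nM [3H]paroxetine, 90 min at room temperature; nonspecific defined with 1 μM citalopram; filtration and scintillation counting.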

[2] = target: T2, Sodium-dependent dopamine transporter (Rattus norvegicus, UniProt P23977); assay: (§2) Binding affinity Sprague-Dawley rats using [3H]WIN-35428 ligand
In short: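 Rat caudate-putamen membranes washed in ice-cold Krebs-HEPES pH 7.4, ~0.3% w/v (150–300 μg protein). Drug added 5 min before 1.5 nM [3H]WIN 35,428; 1 h on ice; filtration.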

[3] = target: T3, Norepinephrine transporter (Rattus norvegicus, UniProt Q9WTR4); assay: The compound was tested for binding affinity nisoxatine ligand; IA = inactive
In short: (§3)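 Rat frontal cortex membranes (male Sprague–Dawley) in 50 mM Tris/120 mM NaCl/5 mM KCl pH 7.4; 8 mg wet tissue with 0.5 nM [3H]nisoxetine, 60 min at 0–4 °C; 1 μM desipramine for nonspecific; filtration, scintillation counting.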

[4] = target: T2, Sodium-dependent dopamine transporter; assay: Inhibition of Dopamine uptake in male Sprague-Dawley rats using [3H]DA ligand
[5] = target: T3, Norepinephrine transporter; assay: (§4) The compound was tested for binding affinity nisoxatine ligand; in short: as §3
[6] = (§5) Binding affinity of Sigma opioid receptor type 1 in Guinea pig brain membranes using [3H]pentazocine ligand; type: cell membranes, Membrane
In short: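 σ1 sites: guinea pig brain membranes minus cerebella (350–500 μg protein) with 3 nM [3H](+)-pentazocine in 50 mM Tris-HCl pH 8.0, 120 min at 25 °C; 10 μM haloperidol for nonspecific; filtration on polyethyleneimine-soaked filters. IC50 converted to Ki via Cheng–Prusoff.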

[7] = target: T1, Sodium-dependent serotonin transporter; assay: (§6) Binding affinity against Serotonin transporter in male Sprague-Dawley rats using [3H]paroxetine ligand; in short: as §1
[8] = target: Sigma intracellular receptor 2 (Rattus norvegicus, UniProt Q5U3Y7); assay: The compound was tested for binding affinity of Sigma opioid receptor type 2 in rat liver membranes using [3H]DTG ligand; type: cell membranes, Membrane
In short: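 σ2 sites: male Sprague–Dawley rat liver membranes (160 μg protein), 5 nM [3H]DTG plus 1 μM dextrallorphan masking σ1, 50 mM Tris-HCl pH 8.0, 120 min at 25 °C; 10 μM haloperidol nonspecific; filtration. IC50 converted to Ki by Cheng–Prusoff.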

[9] = target: T3, Norepinephrine transporter; assay: as §4; remark: listed apart in the source
In short: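 Male Sprague-Dawley rat frontal cortex membranes in 50 mM Tris, 120 mM NaCl, 5 mM KCl, pH 7.4; 8 mg original wet tissue per tube. Incubation with 0.5 nM [3H]nisoxetine for 60 min at 0-4 °C. Nonspecific binding with 1 μM desipramine. Filtration and scintillation counting; Ki from at least three experiments in triplicate.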

[10] = target: T1, Sodium-dependent serotonin transporter; assay: as §6; remark: listed apart in the source
In short: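 Male Sprague-Dawley rat midbrain membranes in 50 mM Tris, 120 mM NaCl, 5 mM KCl, pH 7.4; 1.5 mg original wet tissue per tube. Incubation with 0.2 nM [3H]paroxetine for 90 min at room temperature. Nonspecific binding with 1 μM citalopram. Filtration and scintillation counting; Ki from at least three experiments in triplicate.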

[11] = target: T2, Sodium-dependent dopamine transporter; assay: as §2; remark: listed apart in the source
In short: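 Rat caudate-putamen membranes washed in modified Krebs-HEPES buffer, pH 7.4; 150-300 μg protein per tube. Filtration read-out; Ki by nonlinear least-squares fit; at least three independent experiments.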

[12] = as §5; type: cell membranes, Membrane; remark: listed apart in the source
In short: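 Guinea pig brain membranes (minus cerebella), 350–500 μg protein, with 3 nM [3H](+)-pentazocine in 50 mM Tris-HCl pH 8.0 for 120 min at 25 °C. Nonspecific binding with 10 μM haloperidol. Filtration, then overnight extraction and counting. IC50 from curve fit, converted to Ki by Cheng-Prusoff.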

T1 sequence (P31652 whole entry): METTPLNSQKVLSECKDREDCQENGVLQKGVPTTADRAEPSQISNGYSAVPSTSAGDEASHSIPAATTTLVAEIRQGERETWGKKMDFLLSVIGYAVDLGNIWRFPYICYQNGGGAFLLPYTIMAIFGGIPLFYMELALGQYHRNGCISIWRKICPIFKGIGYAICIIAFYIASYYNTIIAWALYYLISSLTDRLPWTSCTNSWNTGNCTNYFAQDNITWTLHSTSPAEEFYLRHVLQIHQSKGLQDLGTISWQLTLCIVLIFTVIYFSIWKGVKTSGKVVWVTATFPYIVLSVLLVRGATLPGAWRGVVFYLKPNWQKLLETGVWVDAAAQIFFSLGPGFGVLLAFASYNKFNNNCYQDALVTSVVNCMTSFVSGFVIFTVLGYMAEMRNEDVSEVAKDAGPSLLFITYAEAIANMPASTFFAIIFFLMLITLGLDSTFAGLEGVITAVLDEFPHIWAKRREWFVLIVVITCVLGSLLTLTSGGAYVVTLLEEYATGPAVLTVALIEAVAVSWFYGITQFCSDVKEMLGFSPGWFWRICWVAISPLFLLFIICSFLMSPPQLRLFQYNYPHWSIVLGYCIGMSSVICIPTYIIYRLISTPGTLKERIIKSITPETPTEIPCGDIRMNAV
Sigma intracellular receptor 2, sequence (Q5U3Y7 whole entry, looked up): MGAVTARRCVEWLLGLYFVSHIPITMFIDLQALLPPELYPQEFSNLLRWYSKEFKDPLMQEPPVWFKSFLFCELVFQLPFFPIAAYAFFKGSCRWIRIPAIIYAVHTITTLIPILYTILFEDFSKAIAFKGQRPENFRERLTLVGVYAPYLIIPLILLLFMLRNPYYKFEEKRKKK
T3 sequence (Q9WTR4 whole entry): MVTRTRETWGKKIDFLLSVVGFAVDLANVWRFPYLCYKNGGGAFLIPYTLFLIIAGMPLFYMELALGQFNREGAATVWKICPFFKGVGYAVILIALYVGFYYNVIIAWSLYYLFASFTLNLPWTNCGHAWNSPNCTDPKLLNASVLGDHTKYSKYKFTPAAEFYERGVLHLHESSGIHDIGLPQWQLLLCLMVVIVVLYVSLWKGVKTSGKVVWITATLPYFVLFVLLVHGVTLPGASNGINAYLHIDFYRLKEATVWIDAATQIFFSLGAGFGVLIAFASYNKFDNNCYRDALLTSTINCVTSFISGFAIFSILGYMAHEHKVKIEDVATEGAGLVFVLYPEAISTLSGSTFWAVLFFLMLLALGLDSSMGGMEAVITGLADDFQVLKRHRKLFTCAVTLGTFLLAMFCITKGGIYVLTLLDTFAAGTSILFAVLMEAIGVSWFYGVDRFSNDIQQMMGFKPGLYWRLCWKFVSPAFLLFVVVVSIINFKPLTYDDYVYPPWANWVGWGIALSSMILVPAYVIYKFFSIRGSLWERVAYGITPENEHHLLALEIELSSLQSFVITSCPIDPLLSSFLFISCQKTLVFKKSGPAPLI
T2 sequence (P23977 whole entry): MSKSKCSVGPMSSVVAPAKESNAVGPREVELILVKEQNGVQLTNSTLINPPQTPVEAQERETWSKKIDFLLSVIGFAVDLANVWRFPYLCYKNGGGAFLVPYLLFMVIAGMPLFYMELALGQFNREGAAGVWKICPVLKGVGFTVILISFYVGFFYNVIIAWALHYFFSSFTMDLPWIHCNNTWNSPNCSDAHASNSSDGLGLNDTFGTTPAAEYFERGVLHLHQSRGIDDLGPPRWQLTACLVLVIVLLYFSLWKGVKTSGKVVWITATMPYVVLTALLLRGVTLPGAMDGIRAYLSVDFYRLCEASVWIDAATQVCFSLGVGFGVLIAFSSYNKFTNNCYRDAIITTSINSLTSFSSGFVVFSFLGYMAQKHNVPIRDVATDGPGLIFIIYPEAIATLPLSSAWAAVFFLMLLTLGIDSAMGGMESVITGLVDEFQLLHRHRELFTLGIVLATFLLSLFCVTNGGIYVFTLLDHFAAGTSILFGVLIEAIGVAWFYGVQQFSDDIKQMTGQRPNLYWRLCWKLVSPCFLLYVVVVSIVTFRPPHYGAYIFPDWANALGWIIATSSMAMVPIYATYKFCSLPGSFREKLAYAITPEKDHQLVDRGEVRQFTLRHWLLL

Which results are given for Clc1ccccc1N1CCN(CCCn2c3ccccc3c3ccccc32)CC1?
Ki [1]: Not Active; Ki [2]: 113 µM; Ki [3]: Not Active; IC50 [4]: 2.77 µM

For C[C@H]1CN(CCCn2c3ccccc3c3ccccc32)C[C@H](C)N1C, which Ki [5] is on record?
The Ki was 9.37 µM.

What about the Ki [6] of the same molecule?
The Ki was 0.552 µM.

What about the Ki [2] of the same molecule?
The Ki was 0.436 µM.

And the Ki [7]?
The Ki was 0.373 µM.

What about the Ki [8] of the same molecule?
Its Ki is 0.23 µM.

What about the IC50 [4] of the same molecule?
The IC50 was 0.472 µM.

Which Ki [5] does the source give for C[C@H]1CN(CCCn2c3ccccc3c3ccccc32)C[C@H](C)N1CCCc1ccccc1 here?
The Ki was 2.49 µM.

And the Ki [6]?
Its Ki is 0.104 µM.

And the Ki [2]?
Its Ki is 0.263 µM.

And the Ki [7]?
Its Ki is 0.0445 µM.

And the Ki [8]?
The Ki was 0.145 µM.

What about the IC50 [4] of the same molecule?
The IC50 was 0.639 µM.

Which Ki [5] does the source give for C[C@H]1CN(CCCN(c2ccccc2)c2ccccc2)C[C@H](C)N1 here?
Its Ki is 6.81 µM.

What about the Ki [6] of the same molecule?
The Ki was 0.138 µM.

What about the Ki [2] of the same molecule?
The Ki was 0.813 µM.

And the Ki [7]?
Its Ki is 13.1 µM.

And the Ki [8]?
The Ki was 0.351 µM.

And the IC50 [4]?
Its IC50 is 1.06 µM.

For C[C@H]1CN(CCCN(c2ccccc2)c2ccccc2)C[C@H](C)N1CCCc1ccccc1, which Ki [5] is on record?
The Ki was 3.64 µM.

What about the Ki [6] of the same molecule?
The Ki was 0.0972 µM.

And the Ki [2]?
Its Ki is 0.061 µM.

And the Ki [7]?
The Ki was 0.219 µM.

What about the Ki [8] of the same molecule?
Its Ki is 0.183 µM.

What about the IC50 [4] of the same molecule?
Its IC50 is 0.0366 µM.

What does the source list for C[C@H]1CN(CCCn2c3ccccc3c3cc([N+](=O)[O-])ccc32)C[C@H](C)N1?
Ki [5]: 4.58 µM; Ki [6]: 0.596 µM; Ki [2]: 0.109 µM; Ki [7]: 1.17 µM; Ki [8]: 0.193 µM; IC50 [4]: 0.111 µM

What does the source list for C[C@H]1CN(CCCn2c3ccc(Br)cc3c3cc(Br)ccc32)C[C@H](C)N1?
Ki [5]: 1.3 µM; Ki [6]: 4.42 µM; Ki [2]: 3.89 µM; Ki [7]: 1.13 µM; Ki [8]: 0.675 µM

What does the source list for C[C@H]1CN(CCCn2c3ccc([N+](=O)[O-])cc3c3cc([N+](=O)[O-])ccc32)C[C@H](C)N1?
Ki [9]: 3.66 µM; Ki [10]: 1.85 µM; Ki [11]: 174 µM; IC50 [4]: 3.67 µM

Which Ki [5] does the source give for C[C@H]1CN(CCCn2c3ccccc3c3cc(N)ccc32)C[C@H](C)N1 here?
Its Ki is 13.9 µM.

And the Ki [6]?
Its Ki is 5.72 µM.

And the Ki [2]?
The Ki was 2.4 µM.

What about the Ki [7] of the same molecule?
The Ki was 2.1 µM.

And the Ki [8]?
The Ki was 1.66 µM.

Which Ki [12] does the source give for C[C@@H]1CN(CCCn2c3ccc(Br)cc3c3cc(Br)cc(Br)c32)C[C@@H](C)N1 here?
Its Ki is over 6 µM.

And the Ki [9]?
The Ki was 8.54 µM.

And the Ki [10]?
The Ki was 1.61 µM.

And the Ki [11]?
Its Ki is 30.3 µM.

With c1ccc(N2CCN(CCCn3c4ccccc4c4ccccc43)CC2)cc1 as the molecule, how does the Ki [5] read?
The Ki was 4.12 µM.

What about the Ki [1] of the same molecule?
The Ki was “Not Active”.

And the Ki [2]?
The Ki was 4.93 µM.

What about the IC50 [4] of the same molecule?
The IC50 was 1.82 µM.

Which Ki [5] does the source give for C[C@@H]1CN(CCCn2c3ccccc3c3ccccc32)C[C@H](C)N1 [RIMCAZOLE] here?
Its Ki is 2.16 µM.

And the Ki [2]?
The Ki was 0.224 µM.

What about the Ki [7] of the same molecule?
Its Ki is 0.825 µM.

And the IC50 [4]?
Its IC50 is 0.14 µM.
